Assay results gathered from unrelated publications.
Cell line: MCF7
Observed: cell growth or viability

| Compound | technique | time | IC50 |
| --- | --- | --- | --- |
| CCCCCCCNC1=C(n2cncn2)C(=O)c2ccccc2C1=O | MTT | 24 h | 22.3 µg/mL |
| C/C(=N\CCNCC/N=C(\C)c1c(O)c2ccccc2oc1=O)c1c(O)c2ccccc2oc1=O | MTT | 48 h | 11 µM |
| Clc1ccc(Cn2nc(-c3ncc(-c4ccccc4)s3)c3ccccc32)c(Cl)c1 | – | 48 h | 65.2 µM |
| O=C1CS/C(=N\c2cc(C(F)(F)F)ccc2-c2nnc(N3C(=O)CS/C3=N\c3ccc(-c4ccccc4)cc3)s2)N1c1ccc(-c2ccccc2)cc1 | MTT | – | 90.1 µM |
| O=C1C(=Nc2ccccc2I)c2ccccc2N1Cc1ccc([N+](=O)[O-])cc1 | MTT | 48 h | 11.6 µM |
| CC(=O)O[C@H]1C(=O)[C@@]2(C)[C@H]([C@H](OC(=O)c3ccccc3)[C@]3(O)C[C@H](OC(=O)[C@H](O)[C@@H](NC(=O)c4ccccc4)c4ccccc4)C(C)=C1C3(C)C)[C@]1(OC(C)=O)CO[C@@H]1C[C@@H]2O | – | – | 0.00751 µM |
| CCOC(=O)c1c(C)nc2ccc(-c3ccc(OCc4ccccc4)c(F)c3)cc2c1O | MTT | 48 h | 5 µM |
| NS(=O)(=O)c1ccc(-n2nc(C(=O)NN=Cc3ccc(O)cc3)cc2-c2ccccc2)cc1 | fluorescence | 48 h | 16.9 µM |
| NNc1nc2c(Cl)cc(Cl)cc2c(=O)n1-c1ccc(F)cc1 | MTT | 48 h | > 200 µM |
| COc1cccc(NC(=S)N/N=C/c2cccc3cc4ccccc4nc23)c1 | MTT | 48 h | > 50 µM |
| Fc1ccccc1Nc1nc(-c2ccncc2)nc2c1CNCC2 | MTT | – | > 100 µM |
| C=CCN1C(=O)C(=Nc2cccc(C)c2)c2ccccc21 | MTT | 48 h | > 100 µM |
| C[C@H]1[C@H](C)CC[C@]2(C)CC[C@]3(C)C(=CC(=O)[C@@H]4[C@@]5(C)CC[C@@H](O)[C@](C)(C(=O)NCc6cn(-c7ccc(Br)cc7)nn6)[C@@H]5CC[C@]43C)[C@H]12 | MTT | 24 h | 75.1 µM |
| O=C1Nc2ccccc2/C1=N/N=C/c1cccc([N+](=O)[O-])c1 | MTT | 48 h | 22.8 µg/mL |
| O=C(C=Cc1ccc(OCCCCOc2ccc(C=CC(=O)c3cccs3)cc2)cc1)c1cccs1 | MTT | 48 h | 134 µM |
| c1ccc(-c2noc(-c3nn(Cc4ccncc4)c4ccccc34)n2)cc1 | – | 48 h | 18.7 µM |
| O=[N+]([O-])c1cc(I)c(O)c(C=NNc2ccc(C(F)(F)F)cc2)c1 | MTT | 24 h | 8.56 µM |
| CNC(=O)c1cc(Oc2ccc(NC(=O)Nc3ccc(Cl)c(C(F)(F)F)c3)cc2)ccn1 | MTT | 48 h | 7.06 µM |
| O=C(NCc1ccc(OC(F)(F)F)cc1)c1cn(Cc2ccc(F)cc2)c2ccc(Oc3ccccc3)cc2c1=O | MTT | 24 h | 343 µM |
| CCc1ccc(N=C2C(=O)Nc3ccccc32)cc1 | MTT | 48 h | 51.7 µM |
| Cc1ccc(NNc2nc3ccc(Br)cc3c(=O)n2-c2ccccc2)cc1 | MTT | 48 h | > 200 µM |
| CC(=O)c1nc2ccccc2n1Cc1cn([C@@H]2O[C@H](CO)[C@H](O)[C@H](O)[C@H]2O)nn1 | LDH | 48 h | 2.89 µM |
